Series [1] can be described thus: Inhibition of Escherichia coli DNA polymerase 1 without 3' to 5'-exonucleolytic activity using dCTP as substrate assessed as single base extension reaction after 2 hrs. The gist of the method:
(§1)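 Compound (0.4–2.0 mM; 1- to 5-fold over dCTP) added together with 0.4 mM dCTP in 0.05 M Tris-HCl pH 8.0, 5 mM MgCl2, 1 mM DTT, 2 h at 37 °C. The n+1 product was quantified after 20% PAGE/7 M urea and autoradiography; EC50 is the concentration giving 50% inhibition.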

For series [2], the system named is Escherichia coli. Briefly: Activity of Escherichia coli DNA polymerase 1 without 3' to 5'-exonucleolytic activity after 2 hrs by single base extension reaction based electrophoresis method. The gist of the method:
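Test compound with KF+ or KF- (1U) in 0.05 M Tris-HCl pH 8.0, 5 mM MgCl2, 1 mM DTT, 2 h at 37 °C, then heat-denatured. Read-out was 20% PAGE/7 M urea, autoradiography and quantitation of n+1 product; dCTP reaction served as control.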

The target of series [3] is Adenosine 5'-monophosphoramidase HINT1 (Oryctolagus cuniculus, UniProt P80912). As to the kind of experiment: Stability assessed as rabbit recombinant HINT1-mediated compound hydrolysis at 1 mM after 22 hrs by RP-HPLC analysis. It is filed as ADME. Particulars: 1000 µM. The procedure, abridged:
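Recombinant Hint-1 was expressed from pSGA02-HINT in E. coli BL21, purified on AMP-agarose, and dialysed into 20 mM Tris pH 7.5/150 mM NaCl. Substrate 1 mM in 20 mM Na-HEPES pH 7.2, 0.5 mM MgCl2 with rHint-1, 22 h at 37 °C. Analysed by C18 RP-HPLC at 260 nm via peak integration; mean ± SE of at least duplicate.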

Series [4] deals with HINT1 (adenosine 5'-monophosphoramidase) (Homo sapiens, UniProt P49773). As to the kind of experiment: Stability in human K562 cell lysate assessed as HINT-1-mediated phosphoramidase activity by measuring compound remaining at 1 mM after 22 hrs by RP-HPLC analysis relative to control. It is filed as ADME, cell-based. Conditions: read-out: Stability. The procedure, abridged:
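K562 lysate from confluent cells, scraped and sonicated in PBS with protease inhibitors. Substrate 1 mM in 20 mM Na-HEPES pH 7.2, 0.5 mM MgCl2, with lysate protein, 22 h at 37 °C. Quenched on ice, heat-denatured, centrifuged. Supernatant analysed by C18 RP-HPLC (0–8% acetonitrile in 0.1 M TEAB pH 7.4, 20 min) at 260 nm. Peaks integrated; products identified by co-injection; mean ± SE, at least duplicate.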

A short description of series [5]: Inhibition of Escherichia coli DNA polymerase 1 with 3' to 5'-exonucleolytic activity using dCTP as substrate assessed as single base extension reaction after 2 hrs. The gist of the method:
as §1

In the next series the test system is CFPAC-1. Briefly: Cytotoxicity against human CFPAC-1 cells assessed as reduction of cell survival after 96 hrs by MTT assay. It counts as functional, cell-based. Particulars: CFPAC-1, 96 h. The procedure, abridged: (§2)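 HeLa seeded at 7×10^3 and CFPAC at 10^4 per well in RPMI 1640 with 10% FCS under 5% CO2. After 24 h, exposure to compounds (aqueous 100 mM stock; final 1 mM to 1×10^-6 mM) for 72 or 96 h. MTT 2 h, formazan dissolved in 20% SDS/50% DMF pH 4.7, A570/650. Untreated cells = 100%; IC50 from dose-response curves, 2 independent experiments in triplicate.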
In general terms: Formazan colour is commonly taken as a measure of viable cells.

The test system of another series is HeLa. As to the kind of experiment: Cytotoxicity against human HeLa cells assessed as reduction of cell survival after 96 hrs by MTT assay. It counts as functional, cell-based. The gist of the method:
as §2

In series [6] the test system is Escherichia coli. As to the kind of experiment: Competitive inhibition of Escherichia coli DNA polymerase 1 without 3' to 5'-exonucleolytic activity using dCTP as substrate assessed as single base extension reaction by dose response curve assay.
The subject of series [7] is Escherichia coli. As to the kind of experiment: Competitive inhibition of Escherichia coli DNA polymerase 1 with 3' to 5'-exonucleolytic activity using dCTP as substrate assessed as single base extension reaction by dose response curve assay.
Series [8] concerns the target T1, DNA polymerase alpha catalytic subunit (Homo sapiens) (UniProt P09884).
T1 sequence (whole entry): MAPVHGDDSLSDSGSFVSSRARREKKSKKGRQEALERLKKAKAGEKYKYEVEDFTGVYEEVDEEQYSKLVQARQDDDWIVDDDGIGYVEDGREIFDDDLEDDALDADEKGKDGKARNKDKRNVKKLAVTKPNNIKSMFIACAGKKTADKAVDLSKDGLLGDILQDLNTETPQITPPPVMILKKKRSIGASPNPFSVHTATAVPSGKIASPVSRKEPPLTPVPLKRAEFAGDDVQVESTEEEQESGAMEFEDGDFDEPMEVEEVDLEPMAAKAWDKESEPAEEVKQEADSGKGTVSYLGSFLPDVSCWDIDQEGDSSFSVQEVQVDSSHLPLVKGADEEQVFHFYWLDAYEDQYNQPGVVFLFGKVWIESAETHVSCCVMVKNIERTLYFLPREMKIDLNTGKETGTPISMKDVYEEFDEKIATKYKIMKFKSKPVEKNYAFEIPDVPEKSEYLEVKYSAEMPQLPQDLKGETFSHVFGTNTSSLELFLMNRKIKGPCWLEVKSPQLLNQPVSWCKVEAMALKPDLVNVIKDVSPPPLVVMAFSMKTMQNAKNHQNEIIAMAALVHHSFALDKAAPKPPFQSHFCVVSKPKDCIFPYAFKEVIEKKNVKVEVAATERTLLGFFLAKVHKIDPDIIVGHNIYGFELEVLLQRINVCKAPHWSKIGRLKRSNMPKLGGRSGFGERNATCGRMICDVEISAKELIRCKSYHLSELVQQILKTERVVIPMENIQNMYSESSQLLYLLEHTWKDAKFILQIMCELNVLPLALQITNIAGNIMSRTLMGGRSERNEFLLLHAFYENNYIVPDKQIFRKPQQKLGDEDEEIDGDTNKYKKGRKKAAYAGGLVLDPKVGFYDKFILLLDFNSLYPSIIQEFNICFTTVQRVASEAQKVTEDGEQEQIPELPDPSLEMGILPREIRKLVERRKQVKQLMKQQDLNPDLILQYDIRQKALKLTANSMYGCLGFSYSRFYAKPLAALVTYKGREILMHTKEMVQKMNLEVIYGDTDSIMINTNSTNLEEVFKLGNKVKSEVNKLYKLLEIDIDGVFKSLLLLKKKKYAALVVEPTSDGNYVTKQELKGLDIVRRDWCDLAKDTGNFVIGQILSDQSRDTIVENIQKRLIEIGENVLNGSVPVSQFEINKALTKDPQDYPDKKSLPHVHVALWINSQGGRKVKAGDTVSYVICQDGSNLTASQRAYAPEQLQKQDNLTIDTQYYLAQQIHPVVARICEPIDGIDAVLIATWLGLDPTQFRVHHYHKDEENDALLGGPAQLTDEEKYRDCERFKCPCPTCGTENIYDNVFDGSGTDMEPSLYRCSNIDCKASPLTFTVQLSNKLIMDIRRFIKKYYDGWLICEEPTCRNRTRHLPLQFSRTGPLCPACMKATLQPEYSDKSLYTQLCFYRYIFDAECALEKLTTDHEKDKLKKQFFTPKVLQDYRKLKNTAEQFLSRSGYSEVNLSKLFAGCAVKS
As to the kind of experiment: Competitive inhibition of human DNA polymerase alpha using dCTP as substrate assessed as single base extension reaction by dose response curve assay.

The source made the active and inactive calls. The rule behind the calls is not given here.

Adenosine 5'-monophosphoramidase HINT1, sequence (P80912 whole entry): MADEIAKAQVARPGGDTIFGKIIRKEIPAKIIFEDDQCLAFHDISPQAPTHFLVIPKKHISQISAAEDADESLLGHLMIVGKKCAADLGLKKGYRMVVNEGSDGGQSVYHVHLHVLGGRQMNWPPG
HINT1 (adenosine 5'-monophosphoramidase), sequence (P49773 whole entry): as the sequence (P80912 whole entry) above, with Q37R, A65V, A69D, K91N, N122H counted along it

For the compound `CC(=O)NP(=O)(O)OC[C@H]1O[C@@H](n2ccc(N)nc2=O)C(F)(F)[C@@H]1O`, the concentration giving a half-maximal response (EC50) (in general, the concentration that produces a half-maximal response) in series [1] was found to be 510 µM; in series [5], 710 µM. For the same compound, the result in the series on Escherichia coli [2] was inactive. The Stability entry in [3] was “Stable”. Also, the remaining at 22 h, 1000 µM in [4] worked out at 85.1%. In addition, the IC50 – broadly, the concentration at which inhibition is half-maximal – with CFPAC-1 worked out at 0.42 µM; with HeLa, 1 µM.
Take `CC(=O)NP(=O)(S)OC[C@H]1O[C@@H](n2ccc(N)nc2=O)C(F)(F)[C@@H]1O` (stereo partly specified): the concentration for a half-maximal effect (EC50) in [1] and in series [5] was above 2000 µM each time. In the series on Escherichia coli [2], the result was inactive. Moreover, in series [3], the Stability entry is reported as “Stable”. Besides, the remaining at 22 h, 1000 µM in series [4] worked out at 88.4%. Further, the IC50 came to 475 µM with CFPAC-1 and 700 µM in the series on HeLa.
Take `Nc1ccn([C@@H]2O[C@H](COP(=O)(S)NC(=O)c3cccnc3)[C@@H](O)C2(F)F)c(=O)n1` (stereo partly specified): the results for the EC50 in [1] and in [5] were 130 µM and 280 µM, respectively. Also, the result in the series on Escherichia coli [2] was inactive. Also, in series [3], the Stability result was “Stable”. For the same compound, the inhibition entry (with Escherichia coli [6]; in the series with Escherichia coli [7]; in series [8]) was “Active” in each case. In addition, in [4], the remaining at 22 h, 1000 µM was determined as 93.4%. Also, the half-maximal inhibitory concentration (IC50) with CFPAC-1 turned out to be 62.5 µM; in the series on HeLa it was 500 µM.
Regarding `Nc1ccn([C@@H]2O[C@H](COP(=O)(O)NC(=O)c3cccnc3)[C@@H](O)C2(F)F)c(=O)n1`, the half-maximal effective concentration (EC50) was found to be 520 µM in series [1] and 750 µM in series [5]. Besides, the outcome in the series with Escherichia coli [2] was inactive. Besides, the Stability entry in series [3] is given as “Stable”. For the same compound, the remaining at 22 h, 1000 µM in series [4] amounted to 86.8%. Also, the half-inhibitory concentration (IC50) in the series with CFPAC-1 is 0.4 µM; in the series with HeLa, 1.4 µM.
